Assay results reported in ChEMBL document CHEMBL3860041, “Synthesis, biological evaluation and molecular modeling study of some new methoxylated 2-benzylthio-quinazoline-4(3H)-ones as nonclassical antifolates” (Bioorg Med Chem Lett, 2016).

Columns and labels:
Type in all cases: functional
[1] = Growth inhibition of human HL-60(TB) cells at 10 uM after 48 hrs by SRB assay relative to control; conditions: HL-60, 48 h, read-out: GI
In short: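 NCI disease-oriented human tumour cell line screen: primary single-dose assay at 10 μM across the full 60-cell-line panel spanning nine tumour subpanels.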

[2] = Growth inhibition of human K562 cells at 10 uM after 48 hrs by SRB assay relative to control; conditions: K562, 48 h, read-out: GI
In short: (§1)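 NCI 60-cell-line panel, nine tumor subpanels; compounds tested at a single dose of 10 μM in the primary screen.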

[3] = Growth inhibition of human RPMI8226 cells at 10 uM after 48 hrs by SRB assay relative to control; conditions: RPMI-8226, 48 h, read-out: GI; in short: as §1
[4] = Growth inhibition of human HOP62 cells at 10 uM after 48 hrs by SRB assay relative to control; conditions: HOP-62, 48 h, read-out: GI; in short: as §1
[5] = Growth inhibition of human NCI-H23 cells at 10 uM after 48 hrs by SRB assay relative to control; conditions: NCI-H23, 48 h, read-out: GI; in short: as §1
[6] = Growth inhibition of human NCI-H460 cells at 10 uM after 48 hrs by SRB assay relative to control; conditions: NCI-H460, 48 h, read-out: GI; in short: as §1
[7] = Growth inhibition of human NCI-H522 cells at 10 uM after 48 hrs by SRB assay relative to control; conditions: NCI-H522, 48 h, read-out: GI; in short: as §1
[8] = Growth inhibition of human COLO205 cells at 10 uM after 48 hrs by SRB assay relative to control; conditions: COLO 205, 48 h, read-out: GI; in short: as §1
[9] = Growth inhibition of human HCT116 cells at 10 uM after 48 hrs by SRB assay relative to control; conditions: HCT-116, 48 h, read-out: GI; in short: as §1
[10] = Growth inhibition of human HCT15 cells at 10 uM after 48 hrs by SRB assay relative to control; conditions: HCT-15, 48 h, read-out: GI; in short: as §1
[11] = Growth inhibition of human KM12 cells at 10 uM after 48 hrs by SRB assay relative to control; conditions: KM12, 48 h, read-out: GI; in short: as §1
[12] = Growth inhibition of human SW620 cells at 10 uM after 48 hrs by SRB assay relative to control; conditions: SW-620, 48 h, read-out: GI
In short: (§2)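 Primary screen across the full NCI 60 human tumour cell line panel, which covers nine tumour subpanels. A single dose of 10 μM was applied to each line, and growth was recorded for each cell line.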

[13] = Growth inhibition of human SF295 cells at 10 uM after 48 hrs by SRB assay relative to control; conditions: SF-295, 48 h, read-out: GI; in short: as §1
[14] = Growth inhibition of human SNB75 cells at 10 uM after 48 hrs by SRB assay relative to control; conditions: SNB-75, 48 h, read-out: GI; in short: as §2
[15] = Growth inhibition of human MALME-3M cells at 10 uM after 48 hrs by SRB assay relative to control; conditions: read-out: GI; in short: as §1
[16] = Growth inhibition of human M14 cells at 10 uM after 48 hrs by SRB assay relative to control; conditions: M14, 48 h, read-out: GI; in short: as §1
[17] = Growth inhibition of human SK-MEL-2 cells at 10 uM after 48 hrs by SRB assay relative to control; conditions: SK-MEL-2, 48 h, read-out: GI; in short: as §2
[18] = Growth inhibition of human IGROV1 cells at 10 uM after 48 hrs by SRB assay relative to control; conditions: IGROV-1, 48 h, read-out: GI; in short: as §1
[19] = Growth inhibition of human OVCAR3 cells at 10 uM after 48 hrs by SRB assay relative to control; conditions: OVCAR-3, 48 h, read-out: GI; in short: as §1
[20] = Growth inhibition of human OVCAR5 cells at 10 uM after 48 hrs by SRB assay relative to control; conditions: OVCAR-5, 48 h, read-out: GI; in short: as §1
[21] = Growth inhibition of human NCI/ADR-RES cells at 10 uM after 48 hrs by SRB assay relative to control; conditions: read-out: GI; in short: as §1
[22] = Growth inhibition of human ACHN cells at 10 uM after 48 hrs by SRB assay relative to control; conditions: read-out: GI; in short: as §1
[23] = Growth inhibition of human PC3 cells at 10 uM after 48 hrs by SRB assay relative to control; conditions: PC-3, 48 h, read-out: GI; in short: as §1
[24] = Growth inhibition of human BT549 cells at 10 uM after 48 hrs by SRB assay relative to control; conditions: BT-549, 48 h, read-out: GI; in short: as §1
[25] = Growth inhibition of human T47D cells at 10 uM after 48 hrs by SRB assay relative to control; conditions: read-out: GI; in short: as §2
[26] = Growth inhibition of human MDA-MB-468 cells at 10 uM after 48 hrs by SRB assay relative to control; conditions: MDA-MB-468, 48 h, read-out: GI; in short: as §1

For `COc1ccc(CSc2nc3cc(OC)c(OC)cc3c(=O)n2-c2ccc(OC)cc2OC)cc1`, the inhibition of growth at 10 µM [1] was less than 10%, the inhibition of growth at 10 µM [2] was 12.9% and the inhibition of growth at 10 µM [3] was 36.3%. For the same molecule, the inhibition of growth at 10 µM [4] was less than 10%, the inhibition of growth at 10 µM [5] was 21.7% and the inhibition of growth at 10 µM [6] was less than 10%. It also gave an inhibition of growth at 10 µM [7] of 31.4%, an inhibition of growth at 10 µM [8] of less than 10% and an inhibition of growth at 10 µM [9] of 37.2%. The inhibition of growth at 10 µM [10] was 19.4%, the inhibition of growth at 10 µM [11] was 21.9% and the inhibition of growth at 10 µM [12] was less than 10%. For the same molecule, the inhibition of growth at 10 µM [13] was 10.4%, the inhibition of growth at 10 µM [14] was less than 10% and the inhibition of growth at 10 µM [15] was 17.4%. It also gave an inhibition of growth at 10 µM [16] of less than 10%, an inhibition of growth at 10 µM [17] of less than 10% and an inhibition of growth at 10 µM [18] of 14%. It also gave an inhibition of growth at 10 µM [19] of less than 10%, an inhibition of growth at 10 µM [20] of less than 10% and an inhibition of growth at 10 µM [21] of 20.5%. It also gave an inhibition of growth at 10 µM [22] of less than 10%, an inhibition of growth at 10 µM [23] of 44.4% and an inhibition of growth at 10 µM [24] of less than 10%. The inhibition of growth at 10 µM [25] was 24.4% and the inhibition of growth at 10 µM [26] was 25.7%.
